MIC50, MIC90 and MIC data for 3 compounds are collected here from ChEMBL document CHEMBL1212764, “Antimicrobial resistance in Haemophilus influenzae respiratory tract isolates in Korea: results of a nationwide acute respiratory infections surveillance” (2010).

Converted amounts (≈) assume the structure as drawn.

Assay type in all cases: functional
Test [1] deals with Haemophilus influenzae. In words: Antimicrobial activity against Beta-lactamase-positive, ampicillin-cluvulanate-resistant Haemophilus influenzae by broth microdilution method. The method, boiled down: (§1)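 Broth microdilution MIC in freshly prepared Haemophilus test medium per 2008 CLSI guidelines; H. influenzae ATCC 49247 and ATCC 49766 as control strains. Isolates from outpatient nasal aspirates (no prior antibiotics), cultured on blood agar with S. aureus streak and chocolate agar. PBP3 substitutions deduced from ftsI sequencing against the Rd strain; β-lactamase genes (TEM-1, ROB-1) detected by PCR.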
Background: Dilution methods test growth across graded concentrations, often in twofold steps.

Test [2] concerns Haemophilus influenzae. In words: Antimicrobial activity against Beta-lactamase-negative, ampicillin-resistant Haemophilus influenzae by broth microdilution method. The essentials:
as §1

The test system of test [3] is Haemophilus influenzae. Briefly: Antimicrobial activity against Haemophilus influenzae isolate by broth microdilution method. The method, boiled down: as §1
The test system of test [4] is Haemophilus influenzae. Briefly: Antimicrobial activity against beta-lactamase-negative, ampicillin-sensitive Haemophilus influenzae by broth microdilution method. The method, boiled down: as §1
The test system of test [5] is Haemophilus influenzae. In words: Antimicrobial activity against Beta-lactamase-positive, ampicillin-resistant Haemophilus influenzae by broth microdilution method. The method, boiled down: as §1
In test [6] the test system is Haemophilus influenzae. Briefly: Antimicrobial activity against Beta-lactamase-positive, ampicillin-cluvulanate-resistant Haemophilus influenzae with Asp350Asn, Met377Ile, Ser385Thr, Asn526Lys substitutions in penicillin-binding protein 3 by broth microdilution method. The essentials: as §1
The test system of test [7] is Haemophilus influenzae. Briefly: Antimicrobial activity against Beta-lactamase-positive, ampicillin-cluvulanate-resistant Haemophilus influenzae with Asp350Asn, Ser357Asp, Ala437Ser, Ala502Thr, Asn526Lys substitutions in penicillin-binding protein 3 by broth microdilution method. The essentials: as §1
The subject of test [8] is Haemophilus influenzae. Briefly: Antimicrobial activity against Beta-lactamase-positive, ampicillin-cluvulanate-resistant Haemophilus influenzae with Asp350Asn, Ser357Asp, Met377Ile, Ser385Thr, Arg517His substitutions in penicillin-binding protein 3 by broth microdilution method. The method, boiled down:
as §1

Test [9] relates to Haemophilus influenzae. In words: Antimicrobial activity against Beta-lactamase-negative, ampicillin-resistant Haemophilus influenzae with Ala502Val, Asn526Lys substitutions in penicillin-binding protein 3 by broth microdilution method. The method, boiled down:
as §1

Test [10] concerns Haemophilus influenzae. Briefly: Antimicrobial activity against Beta-lactamase-positive, ampicillin-cluvulanate-resistant Haemophilus influenzae with Ala368Thr, Ala502Thr, Asn526Lys substitutions in penicillin-binding protein 3 by broth microdilution method. The method, boiled down:
as §1

In test [11] the test system is Haemophilus influenzae. Briefly: Antimicrobial activity against Beta-lactamase-positive, ampicillin-cluvulanate-resistant Haemophilus influenzae with Asp350Asn, Ala437Ser substitutions in penicillin-binding protein 3 by broth microdilution method. The method, boiled down: as §1
The test system of test [12] is Haemophilus influenzae. In words: Antimicrobial activity against Beta-lactamase-negative, ampicillin-resistant Haemophilus influenzae with Gly490Glu, Asn526Lys substitutions in penicillin-binding protein 3 by broth microdilution method. The essentials:
as §1

The test system of test [13] is Haemophilus influenzae. Briefly: Antimicrobial activity against Beta-lactamase-positive, ampicillin-cluvulanate-resistant Haemophilus influenzae with Asp350Asn, Met377Ile, Asn526Lys substitutions in penicillin-binding protein 3 by broth microdilution method. The essentials:
as §1

Test [14] has as its system Haemophilus influenzae. Briefly: Antimicrobial activity against Beta-lactamase-negative, ampicillin-resistant Haemophilus influenzae with Asp350Asn, Met377Ile, Gly490Glu, Ala502Val, Asn526Lys substitutions in penicillin-binding protein 3 by broth microdilution method. The method, boiled down: as §1
Test [15] deals with Haemophilus influenzae. In words: Antimicrobial activity against Beta-lactamase-negative, ampicillin-resistant Haemophilus influenzae with Asp350Asn, Met377Ile, Asn526Lys substitutions in penicillin-binding protein 3 by broth microdilution method. The essentials:
as §1

Test [16] concerns Haemophilus influenzae. Briefly: Antimicrobial activity against Beta-lactamase-positive, ampicillin-cluvulanate-resistant Haemophilus influenzae with Asp350Asn, Ala502Thr, Asn526Lys substitutions in penicillin-binding protein 3 by broth microdilution method. The method, boiled down: as §1
Test [17] relates to Haemophilus influenzae. In words: Antimicrobial activity against Beta-lactamase-negative, ampicillin-resistant Haemophilus influenzae with Asp350Asn, Ser357Asp, Met377Ile, Ser385Thr, Leu389Phe, substitutions in penicillin-binding protein 3 by broth microdilution method. The method, boiled down:
as §1

In test [18] the test system is Haemophilus influenzae. In words: Antimicrobial activity against Beta-lactamase-negative, ampicillin-resistant Haemophilus influenzae with Asp350Asn, Ser357Asp, Met377Ile, Ser385Thr, Ala502Thr, Asn526Lys substitutions in penicillin-binding protein 3 by broth microdilution method. The method, boiled down:
as §1

Test [19] relates to Haemophilus influenzae. In words: Antimicrobial activity against Beta-lactamase-negative, ampicillin-resistant Haemophilus influenzae with Ile449Val, Asn526Lys substitutions in penicillin-binding protein 3 by broth microdilution method. The settings on record: Haemophilus influenzae; read-out: MIC. The essentials: as §1
Test [20] deals with Haemophilus influenzae. In words: Antimicrobial activity against Beta-lactamase-negative, ampicillin-resistant Haemophilus influenzae with Ile449Val, Ala502Thr, Asn526Lys substitutions in penicillin-binding protein 3 by broth microdilution method. The method, boiled down:
as §1

Test [21] deals with Haemophilus influenzae. In words: Antimicrobial activity against Beta-lactamase-negative, ampicillin-resistant Haemophilus influenzae with Asp350Asn, Met377Ile, Ala502Val, Asn526Lys substitutions in penicillin-binding protein 3 by broth microdilution method. The method, boiled down: as §1
In test [22] the test system is Haemophilus influenzae. In words: Antimicrobial activity against Beta-lactamase-negative, ampicillin-resistant Haemophilus influenzae with Asp350Asn, Ser357Asp, Ser385Thr, Leu389Phe, Ala502Thr, Asn526Lys substitutions in penicillin-binding protein 3 by broth microdilution method. The method, boiled down: as §1
In test [23] the test system is Haemophilus influenzae. Briefly: Antimicrobial activity against Beta-lactamase-negative, ampicillin-resistant Haemophilus influenzae with Ser311Pro, Ala502Thr, Asn526Lys substitutions in penicillin-binding protein 3 by broth microdilution method. The essentials: as §1
Test [24] relates to Haemophilus influenzae. Briefly: Antimicrobial activity against Beta-lactamase-negative, ampicillin-resistant Haemophilus influenzae with penicillin-binding protein 3 by broth microdilution method. The essentials:
as §1

Test [25] concerns Haemophilus influenzae. Briefly: Antimicrobial activity against Beta-lactamase-positive, ampicillin-cluvulanate-resistant Haemophilus influenzae with Asp350Asn, Met377Ile, Gly490Glu, Ala502Val, Asn526Lys substitutions in penicillin-binding protein 3 by broth microdilution method. The essentials: as §1
Test [26] relates to Haemophilus influenzae. Briefly: Antimicrobial activity against Beta-lactamase-negative, ampicillin-resistant Haemophilus influenzae with Asp350Asn, Ser357Asp, Met377Ile, Ser385Thr, Arg517His substitutions in penicillin-binding protein 3 by broth microdilution method. The method, boiled down:
as §1

The subject of test [27] is Haemophilus influenzae. In words: Antimicrobial activity against Beta-lactamase-positive, ampicillin-cluvulanate-resistant Haemophilus influenzae with Ala502Val, Asn526Lys substitutions in penicillin-binding protein 3 by broth microdilution method. The method, boiled down: as §1
For test [28], the system named is Haemophilus influenzae. In words: Antimicrobial activity against Beta-lactamase-negative, ampicillin-resistant Haemophilus influenzae with Asp350Asn, Met377Ile, Gly490Glu, Asn526Lys substitutions in penicillin-binding protein 3 by broth microdilution method. The essentials:
as §1

In test [29] the test system is Haemophilus influenzae. In words: Antimicrobial activity against Beta-lactamase-positive, ampicillin-cluvulanate-resistant Haemophilus influenzae with Ile449Val, Asn526Lys substitutions in penicillin-binding protein 3 by broth microdilution method. The method, boiled down:
as §1

Test [30] has as its system Haemophilus influenzae. Briefly: Antimicrobial activity against Beta-lactamase-positive, ampicillin-cluvulanate-resistant Haemophilus influenzae with Asp350Asn, Met377Ile, Ala502Val, Asn526Lys substitutions in penicillin-binding protein 3 by broth microdilution method. The method, boiled down: as §1

For the compound `O=C(N[C@H](CO)[C@H](O)c1ccc([N+](=O)[O-])cc1)C(Cl)Cl` [CHLORAMPHENICOL], the MIC50 in the test with Haemophilus influenzae [1], against Haemophilus influenzae [2], in the test on Haemophilus influenzae [3], in the test with Haemophilus influenzae [4] and in the test on Haemophilus influenzae [5] was 0.5 µg/mL (≈ 1.55 µM) each time. The MIC90 stood at 8 µg/mL (≈ 24.8 µM) with Haemophilus influenzae [1]; 1 µg/mL (≈ 3.09 µM) against Haemophilus influenzae [2]; 1 µg/mL (≈ 3.09 µM) in the test with Haemophilus influenzae [3]; 0.5 µg/mL (≈ 1.55 µM) against Haemophilus influenzae [4]; 8 µg/mL (≈ 24.8 µM) in the test on Haemophilus influenzae [5].

`C[C@H]1COc2c(N3CCN(C)CC3)c(F)cc3c(=O)c(C(=O)O)cn1c23.C[C@H]1COc2c(N3CCN(C)CC3)c(F)cc3c(=O)c(C(=O)O)cn1c23.O` [LEVOFLOXACIN]: the MIC50 with Haemophilus influenzae [1], in the test on Haemophilus influenzae [2], with Haemophilus influenzae [3], in the test with Haemophilus influenzae [4] and in the test with Haemophilus influenzae [5] was 0.016 µg/mL throughout. Further, the MIC90 in the test on Haemophilus influenzae [1] was 0.031 µg/mL; with Haemophilus influenzae [2], 0.016 µg/mL; in the test on Haemophilus influenzae [3], 0.031 µg/mL; against Haemophilus influenzae [4] it was 0.031 µg/mL; in the test on Haemophilus influenzae [5], 0.031 µg/mL.

For the compound `CO/N=C(\C(=O)N[C@@H]1C(=O)N2C(C(=O)O)=C(COC(C)=O)CS[C@H]12)c1csc(N)n1` [CEFOTAXIME], the MIC is 0.532 µg/mL (≈ 1.17 µM) in the test on Haemophilus influenzae [6]; 0.079 µg/mL (≈ 0.173 µM) in the test on Haemophilus influenzae [7]; 0.188 µg/mL (≈ 0.413 µM) in the test with Haemophilus influenzae [8]; 0.069 µg/mL (≈ 0.151 µM) in the test on Haemophilus influenzae [9]; 0.079 µg/mL (≈ 0.173 µM) against Haemophilus influenzae [10]; 0.125 µg/mL (≈ 0.274 µM) in the test on Haemophilus influenzae [11]. In addition, the MIC against Haemophilus influenzae [12] is 0.063 µg/mL (≈ 0.138 µM); against Haemophilus influenzae [13] it was 0.532 µg/mL (≈ 1.17 µM); in the test on Haemophilus influenzae [14] it was 0.069 µg/mL (≈ 0.151 µM); against Haemophilus influenzae [15], 0.063 µg/mL (≈ 0.138 µM); in the test with Haemophilus influenzae [16] it was 0.079 µg/mL (≈ 0.173 µM); against Haemophilus influenzae [17], 1.7 µg/mL (≈ 3.73 µM). Moreover, the MIC worked out at 0.194 µg/mL (≈ 0.426 µM) in the test on Haemophilus influenzae [18]; 0.708 µg/mL (≈ 1.55 µM) with Haemophilus influenzae [19]; 0.194 µg/mL (≈ 0.426 µM) in the test with Haemophilus influenzae [20]; 0.069 µg/mL (≈ 0.151 µM) with Haemophilus influenzae [21]; 0.194 µg/mL (≈ 0.426 µM) against Haemophilus influenzae [22]; 0.194 µg/mL (≈ 0.426 µM) against Haemophilus influenzae [23]. The MIC is 0.063 µg/mL (≈ 0.138 µM) with Haemophilus influenzae [24]; 0.188 µg/mL (≈ 0.413 µM) in the test on Haemophilus influenzae [25]; 0.25 µg/mL (≈ 0.549 µM) against Haemophilus influenzae [26]; 0.188 µg/mL (≈ 0.413 µM) with Haemophilus influenzae [27]; 0.063 µg/mL (≈ 0.138 µM) in the test with Haemophilus influenzae [28]; 0.094 µg/mL (≈ 0.206 µM) against Haemophilus influenzae [29]. Besides, the MIC against Haemophilus influenzae [30] is 0.188 µg/mL (≈ 0.413 µM). Also, the MIC50 in the test with Haemophilus influenzae [1], against Haemophilus influenzae [2], against Haemophilus influenzae [3], against Haemophilus influenzae [4] and with Haemophilus influenzae [5] was 0.063 µg/mL (≈ 0.138 µM) throughout. For the same compound, the MIC90 is 1 µg/mL (≈ 2.2 µM) against Haemophilus influenzae [1]; 1 µg/mL (≈ 2.2 µM) against Haemophilus influenzae [2]; 0.125 µg/mL (≈ 0.274 µM) against Haemophilus influenzae [3]; 0.25 µg/mL (≈ 0.549 µM) against Haemophilus influenzae [4]; 0.125 µg/mL (≈ 0.274 µM) in the test on Haemophilus influenzae [5].
